The nature of data set [1]: Metabolic stability in 80% human plasma assessed as compound remaining at 5 mg/ml measured at 120 mins by HPLC analysis. Type of data set: ADME, cell-free. To be noted: read-out: Stability. The essentials:
(§1)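 Human plasma at 80%, diluted with isotonic phosphate buffer pH 7.4, 37 °C in a water bath. Compound stock is 5 mg/ml in THF, diluted 1:10 into the plasma. Samples were taken at 0, 15, 30, 60 and 120 min, quenched in ACN, centrifuged 5 min, and the supernatant analysed by HPLC for ester remaining.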

A short description of data set [2]: Metabolic stability in 80% human plasma assessed as compound remaining at 5 mg/ml measured at 60 mins by HPLC analysis. Type of data set: ADME, cell-free. To be noted: read-out: Stability. In outline:
as §1

Data set [3] is described as follows: Metabolic stability in 80% human plasma assessed as compound remaining at 5 mg/ml measured at 15 mins by HPLC analysis. Type of data set: ADME, cell-free. The settings on record: read-out: Stability. In outline: as §1
Data set [4] in a line: Metabolic stability in 80% human plasma assessed as compound remaining at 5 mg/ml measured at 30 mins by HPLC analysis. Type of data set: ADME, cell-free. The settings on record: read-out: Stability. The essentials:
as §1

Data set [5] in a line: Chemical stability in simulated gastric fluid assessed as compound remaining at 5 mg/ml at pH 2 measured at 8 hrs by HPLC analysis. The format is physicochemical. The settings on record: read-out: Stability. In outline: (§2)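 Stability in simulated gastric fluid, HCl buffer pH 2, 37 °C in a water bath. Compound stock is 5 mg/ml in THF, diluted 1:10 into buffer. Samples were taken at 0, 2, 5, 8 and 12 h, diluted with ACN and analysed by HPLC. % remaining = peak area at each time / peak area at 0 min × 100.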

A short description of data set [6]: Chemical stability in simulated gastric fluid assessed as compound remaining at 5 mg/ml at pH 2 measured at 12 hrs by HPLC analysis. To be noted: read-out: Stability. The format is physicochemical. In outline:
as §2

Data set [7] can be described thus: Chemical stability in simulated gastric fluid assessed as compound remaining at 5 mg/ml at pH 2 measured at 5 hrs by HPLC analysis. The format is physicochemical. To be noted: read-out: Stability. The essentials:
as §2

Data set [8] can be described thus: Chemical stability in simulated gastric fluid assessed as compound remaining at 5 mg/ml at pH 2 measured at 2 hrs by HPLC analysis. Type of data set: physicochemical. The settings on record: read-out: Stability. The essentials:
as §2

The subject of data set [9] is A549. As to the kind of experiment: Cytotoxicity against human A549 cells after 48 hrs by MTT assay. The format is functional, cell-based. The essentials:
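A549 cells grown in RPMI with 5% FBS and 1% penicillin-streptomycin. Seeded at 4000 cells/well, attached overnight, then exposed to compound at 0.01–100 µmol for 48 h. MTT added for 4 h, formazan dissolved in DMSO, absorbance read at 570 nm. Mean of at least three independent experiments, each in triplicate.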

In data set [10] the target is T1, Inhibitor of nuclear factor kappa-B kinase subunit beta (Homo sapiens, UniProt O14920).
T1 sequence (O14920 whole entry): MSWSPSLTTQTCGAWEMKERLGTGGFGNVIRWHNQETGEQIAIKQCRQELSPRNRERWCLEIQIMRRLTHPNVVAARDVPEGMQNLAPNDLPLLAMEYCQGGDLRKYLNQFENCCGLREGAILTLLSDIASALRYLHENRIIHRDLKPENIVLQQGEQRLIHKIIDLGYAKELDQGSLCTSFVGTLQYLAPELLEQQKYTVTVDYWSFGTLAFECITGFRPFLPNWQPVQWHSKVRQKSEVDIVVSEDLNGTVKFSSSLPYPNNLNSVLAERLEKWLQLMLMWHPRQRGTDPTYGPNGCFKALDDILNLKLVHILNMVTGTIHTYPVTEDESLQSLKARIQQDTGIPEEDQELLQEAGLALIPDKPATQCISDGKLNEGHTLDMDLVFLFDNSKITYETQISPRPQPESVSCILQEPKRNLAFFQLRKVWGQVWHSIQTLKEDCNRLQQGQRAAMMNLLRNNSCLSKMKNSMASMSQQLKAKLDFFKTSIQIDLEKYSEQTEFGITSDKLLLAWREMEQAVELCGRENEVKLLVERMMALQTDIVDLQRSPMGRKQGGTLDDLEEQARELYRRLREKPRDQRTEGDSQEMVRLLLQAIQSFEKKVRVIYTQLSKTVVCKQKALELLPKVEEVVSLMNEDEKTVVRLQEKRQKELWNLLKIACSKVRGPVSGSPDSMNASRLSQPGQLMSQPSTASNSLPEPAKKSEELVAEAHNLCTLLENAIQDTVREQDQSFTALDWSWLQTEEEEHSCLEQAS
The data set is described as follows: Inhibition of FLAG-tagged human recombinant IKKbeta phosphorylation expressed in baculovirus infected insect Sf9 cells after 1 hr by luminescence assay. The essentials: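 Kinase reaction ran 1 h at room temperature with bacterially expressed GST-IkBα substrate and 500 nmol ATP, in 25 mmol/l HEPES pH 7.5, 10 mmol/l Mg acetate, 1 mmol DTT, 0.01% BSA and 0.01% Tween20. Stopped with equal volume Kinase-Glo, 10 min RT, then luminescence of remaining ATP read.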

Data set [11] in a line: Inhibition of TNF-alpha-induced NF-kappaB (unknown origin) activation transfected in human A549 cells after 7 hrs by bright-glo luciferase reporter gene assay. Type of data set: cell-based. In outline:
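A549 cells co-transfected with pNF-κB-Luc and pSV-β-galactosidase (internal control) using lipofectamine. Medium changed at 6 h, cells cultured a further 6 h, then given TNF-α 15 ng/ml and compound together for 7 h. Read-out is Bright-Glo luciferase, corrected for background and viability and expressed relative to TNF-α-only cells. IC50 from a variable-slope sigmoidal fit.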

The subject of data set [12] is A549. As to the kind of experiment: Cytotoxicity against human A549 cells transfected with NF-kappaB assessed as reduction of cell viability relative to control. Also noted: concentration or dose not given beside the values. The format is cell-based.

Take `CC(C)=CC(=O)O[C@@H]1CC(C)(C)C[C@H]2C3=CC[C@@H]4[C@@]5(C)CC[C@H](OC(=O)/C=C/c6ccccc6)C(C)(C)[C@@H]5CC[C@@]4(C)[C@]3(C)CC[C@@]12C(=O)O`: the remaining at 2 h, 5 mg/ml in data set [1] is 39.2%; in data set [8], 97.2%. Further, the remaining at 1 h, 5 mg/ml in data set [2] is 48.1%. In addition, in data set [3], the remaining at 0.25 h, 5 mg/ml came out at 74.7%. Moreover, in data set [4], the remaining at 0.5 h, 5 mg/ml turned out to be 55.5%. In data set [5], the remaining at 8 h, 5 mg/ml is 87.6%. The remaining at 12 h, 5 mg/ml in [6] was 81%. Also, the remaining at 5 h, 5 mg/ml in data set [7] is 92.5%. For the same compound, the IC50 in the data set on A549 [9] stood at 0.08 µmol; in data set [10] it was 0.94 µmol; in data set [11] it was 0.42 µmol. In the data set on A549 [12], the Activity is given as below 5%.

As for `C/C=C(\C)C(=O)O[C@@H]1CC(C)(C)C[C@H]2C3=CC[C@@H]4[C@@]5(C)CC[C@H](OC(=O)/C=C/c6ccccc6)C(C)(C)[C@@H]5CC[C@@]4(C)[C@]3(C)CC[C@@]12C(=O)O`, the remaining at 2 h, 5 mg/ml in data set [1] was 36.8%; in data set [8], 96.4%. Besides, the remaining at 1 h, 5 mg/ml in data set [2] turned out to be 46.8%. The remaining at 0.25 h, 5 mg/ml in [3] was 74.2%. Also, in [4], the remaining at 0.5 h, 5 mg/ml was found to be 54.7%. The remaining at 8 h, 5 mg/ml in data set [5] was 84.7%. In addition, the remaining at 12 h, 5 mg/ml in data set [6] is 76.6%. The remaining at 5 h, 5 mg/ml in data set [7] was 90.7%. Further, the results for the IC50 (in the data set on A549 [9]; in data set [10]; in data set [11]) were 0.12 µmol, 1.2 µmol and 0.56 µmol, respectively. Besides, in the data set on A549 [12], the Activity is recorded as below 5%.
